Results from ChEMBL document CHEMBL4138159, “Design, synthesis and evaluation of amino-substituted 1H-phenalen-1-ones as anti-leishmanial agents” (Eur J Med Chem, 2018).
The source made the active and inactive calls. No cut-off for these calls is given here.

How the values were obtained:
Leishmania amazonensis [1] = test: Antileishmanial activity against Leishmania amazonensis MHOM/BR/77/LTB0016 amastigotes infected in mouse J774A.1 cells assessed as reduction in transformation of rescued amastigotes to promastiogtes after 24 hrs by Alamarblue assay; format: functional, organism-based; conditions: MHOM/BR/77/LTB0016, J774.A1, 24 h
[2] = Selectivity index, ratio of CC50 for mouse J774A.1 cells to IC50 for Leishmania amazonensis MHOM/BR/77/LTB0016 amastigotes infected in mouse J774A.1 cells; format: toxicity, cell-based; conditions: read-out: Ratio CC50/IC50
In short: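 SI = CC50 in J774A.1 macrophages divided by IC50 against intracellular L. amazonensis amastigotes.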

Leishmania amazonensis [3] = test: Potency index, ratio of miltefosine IC50 to compound IC50 for Leishmania amazonensis MHOM/BR/77/LTB0016 amastigotes infected in mouse J774A.1 cells; format: functional
[4] = Cytotoxicity against mouse J774A.1 cells; format: cell-based, J774.A1
Leishmania amazonensis [5] = test: Induction of mitochondrial membrane potential loss in Leishmania amazonensis MHOM/BR/77/LTB0016 promastigotes at antileishmanial IC90 after 24 hrs by JC-1 staining-based spectrofluorometric analysis; format: functional, organism-based
Leishmania amazonensis [6] = test: Antileishmanial activity against Leishmania amazonensis MHOM/BR/77/LTB0016 promastigotes after 72 hrs by Alamarblue assay; format: functional, organism-based; conditions: MHOM/BR/77/LTB0016, 72 h
In short: (§1)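 Log-phase promastigotes (10⁵/well, grown in Schneider's medium with 10% FBS at 26 °C) added to serial compound dilutions in phenol red-free RPMI 1640 with 10% heat-inactivated FBS, plus 10% alamarBlue. Incubated 72 h at 27 °C in the dark. Read at 560 nm against 590 nm reference. Single-concentration screen at 25 µM. IC50 by non-linear regression. Three experiments, each in duplicate.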

Leishmania donovani [7] = test: Antileishmanial activity against Leishmania donovani MHOM/IN/90/GE1F8R promastigotes after 72 hrs by Alamarblue assay; format: functional, organism-based; in short: as §1
Leishmania donovani [8] = test: Antileishmanial activity against Leishmania donovani MHOM/SD/00/1S-2D promastigotes preincubated for 2 hrs followed by compound wash measured after 48 hrs by MTT assay; format: functional, organism-based
Leishmania amazonensis [9] = test: Antileishmanial activity against Leishmania amazonensis MHOM/BR/77/LTB0016 promastigotes at 25 uM after 72 hrs by Alamarblue assay relative to control; format: functional; in short: as §1
Leishmania donovani [10] = test: Antileishmanial activity against Leishmania donovani MHOM/IN/90/GE1F8R promastigotes at 25 uM after 72 hrs by Alamarblue assay relative to control; format: functional; in short: as §1

Row | Structure (SMILES) | IC50 (Leishmania amazonensis [6]) [µM] | IC50 (Leishmania donovani [7]) [µM] | further results
1 | CN(C)CCNC1=CC(=O)c2cccc3cccc1c23 | 2.1 | 4.3 | IC50 (Leishmania amazonensis [1]): 600 nM; selectivity ratio [2]: 159; Ratio IC50 (Leishmania amazonensis [3]): 3 - 5; CC50 [4]: 95.6 µM; Activity (Leishmania amazonensis [5]): Active
2 | O=C1C=Cc2cccc3ccc(Nc4cccnc4)c1c23 | > 25 | > 25 | –
3 | O=C1C=Cc2c(N3CCN(Cc4ccccc4)CC3)ccc3cccc1c23 | 17.5 | 26.3 | –
4 | O=C1C=Cc2cccc3ccc(Nc4ccccn4)c1c23 | > 25 | > 25 | –
5 | COC1=Cc2cccc3ccc(-c4ccccc4)c(c23)C1=O | – | – | IC50 (Leishmania donovani [8]): 35 to 40 µM
6 | N#Cc1ccc(NC2=Cc3cccc4cccc(c34)C2=O)cc1 | > 25 | > 25 | –
7 | CN(CCO)C1=Cc2cccc3cccc(c23)C1=O | > 25 | > 25 | Activity (Leishmania amazonensis [9]): <25%; Activity (Leishmania donovani [10]): <25%
8 | O=C1C=Cc2cccc3ccc(NCCO)c1c23 | 27.4 | > 25 | –
9 | O=C1C=C(N2CCCCC2)c2cccc3cccc1c23 | > 25 | > 25 | –
10 | CN(C)CCNC1=Cc2cccc3cccc(c23)C1=O | 6 | 9.6 | IC50 (Leishmania amazonensis [1]): 900 nM; selectivity ratio [2]: 136; Ratio IC50 (Leishmania amazonensis [3]): 3 - 5; CC50 [4]: 122 µM; Activity (Leishmania amazonensis [5]): Active
11 | O=C1C(Nc2ccccc2)=Cc2cccc3cccc1c23 | > 25 | > 25 | –
12 | O=C1C(N2CCN(c3ncccn3)CC2)=Cc2cccc3cccc1c23 | > 25 | > 25 | –
13 | O=C1C(O)=Cc2cccc3ccc(-c4ccccc4)c1c23 | – | – | IC50 (Leishmania donovani [8]): 35 to 40 µM
14 | O=C1C(Nc2cccnc2)=Cc2cccc3cccc1c23 | > 25 | > 25 | Activity (Leishmania amazonensis [9]): <25%; Activity (Leishmania donovani [10]): <25%
15 | CN(CCO)c1ccc2cccc3c2c1C(=O)C=C3 | > 25 | > 25 | –
16 | O=C1C=Cc2cccc3ccc(N4CCN(c5ncccn5)CC4)c1c23 | > 25 | > 25 | –
17 | O=C1C=Cc2c(NCc3ccccc3)ccc3cccc1c23 | > 25 | > 25 | –
18 | CN(C)CCNc1ccc2cccc3c2c1C(=O)C=C3 | 1.4 | 2.8 | IC50 (Leishmania amazonensis [1]): 700 nM; selectivity ratio [2]: 55.6; CC50 [4]: 38.9 µM; Activity (Leishmania amazonensis [5]): Active
19 | O=C1C=C(N2CCN(Cc3ccccc3)CC2)c2cccc3cccc1c23 | 9.7 | 24 | IC50 (Leishmania amazonensis [1]): 1100 nM; selectivity ratio [2]: 26; CC50 [4]: 28.5 µM; Activity (Leishmania amazonensis [5]): Active
20 | O=C1C=Cc2cccc3ccc(Nc4ccccc4)c1c23 | > 25 | > 25 | –
21 | CCCNC1=CC(=O)c2cccc3cccc1c23 | > 25 | > 25 | –

Row | Structure (SMILES) | IC50 (Leishmania amazonensis [6]) [µM] | IC50 (Leishmania donovani [7]) [µM] | further results
22 | O=C1C=Cc2cccc3ccc(N4CCOCC4)c1c23 | > 25 | > 25 | –
23 | NC1=Cc2cccc3cccc(c23)C1=O | > 25 | > 25 | Activity (Leishmania amazonensis [9]): <25%; Activity (Leishmania donovani [10]): <25%
24 | O=C1C=Cc2cccc3ccc(N4CCN(Cc5ccccc5)CC4)c1c23 | 11.6 | 14 | IC50 (Leishmania amazonensis [1]): 600 nM; selectivity ratio [2]: 153; Ratio IC50 (Leishmania amazonensis [3]): 3 - 5; CC50 [4]: 91.7 µM; Activity (Leishmania amazonensis [5]): inactive
25 | O=C1C=Cc2cccc3ccc(NCc4ccccc4)c1c23 | 3.5 | 8.3 | IC50 (Leishmania amazonensis [1]): 2300 nM; selectivity ratio [2]: 4.1; CC50 [4]: 9.4 µM; Activity (Leishmania amazonensis [5]): Active
26 | CCCNc1ccc2cccc3c2c1C(=O)C=C3 | > 25 | > 25 | –
27 | O=C1C=Cc2cccc3ccc(O)c1c23 | > 25 | > 25 | –
28 | O=C1C(N2CCN(Cc3ccccc3)CC2)=Cc2cccc3cccc1c23 | 24 | 26.4 | IC50 (Leishmania amazonensis [1]): 2400 nM; selectivity ratio [2]: 51; CC50 [4]: 122 µM; Activity (Leishmania amazonensis [5]): inactive
29 | CN(CCO)C1=CC(=O)c2cccc3cccc1c23 | > 25 | > 25 | –
30 | O=C1C=C(NCc2ccccc2)c2cccc3cccc1c23 | > 25 | > 25 | –
31 | O=C1C=Cc2cccc3ccc(N4CCCCC4)c1c23 | > 25 | > 25 | –
32 | O=C1C(NCc2ccccc2)=Cc2cccc3cccc1c23 | > 25 | > 25 | –
33 | O=C1C(Nc2ccccn2)=Cc2cccc3cccc1c23 | > 25 | > 25 | –
34 | O=C1C(N2CCOCC2)=Cc2cccc3cccc1c23 | > 25 | > 25 | –
35 | O=C1C=Cc2cccc3cccc1c23 [PERINAPHTHENONE] | > 25 | > 25 | –
36 | CN(C)CCNc1ccc2cccc3c2c1C=CC3=O | 7.2 | 32.7 | –
37 | CCCCCCCCCCCCCCCCOP(=O)([O-])OCC[N+](C)(C)C [MILTEFOSINE] | 6.5 | 3.3 | IC50 (Leishmania amazonensis [1]): 3100 nM; selectivity ratio [2]: 23.8; CC50 [4]: 73.7 µM; Activity (Leishmania amazonensis [5]): Active
38 | O=C1C=C(N2CCOCC2)c2cccc3cccc1c23 | > 25 | > 25 | –
39 | O=C1C=C(N2CCN(c3ncccn3)CC2)c2cccc3cccc1c23 | > 25 | > 25 | –
40 | N#Cc1ccc(Nc2ccc3cccc4c3c2C(=O)C=C4)cc1 | > 25 | > 25 | –
41 | CCCNC1=Cc2cccc3cccc(c23)C1=O | > 25 | > 25 | Activity (Leishmania amazonensis [9]): <25%; Activity (Leishmania donovani [10]): <25%
42 | Nc1ccc2cccc3c2c1C(=O)C=C3 | 26.2 | > 25 | –
